In ChEMBL document CHEMBL3351943, “Binding modes of reverse fosmidomycin analogs toward the antimalarial target IspC” (J Med Chem, 2014) one finds IC50 data, which are given here for 13 compounds.

SMILES strings stand for the structures.

Assay [1] in a line: Inhibition of Plasmodium falciparum IspC using 1-deoxy-D-xylulose 5-phosphate as substrate by photometric analysis. A digest of the protocol: (§1)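 Photometric enzyme assay run per an earlier method. IC50 was fitted by nonlinear regression from eight or more data points. Generally two or three independent determinations were made.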
The target of assay [2] is T1, 1-deoxy-D-xylulose 5-phosphate reductoisomerase (Escherichia coli K-12, UniProt P45568).
T1 sequence (P45568 whole entry): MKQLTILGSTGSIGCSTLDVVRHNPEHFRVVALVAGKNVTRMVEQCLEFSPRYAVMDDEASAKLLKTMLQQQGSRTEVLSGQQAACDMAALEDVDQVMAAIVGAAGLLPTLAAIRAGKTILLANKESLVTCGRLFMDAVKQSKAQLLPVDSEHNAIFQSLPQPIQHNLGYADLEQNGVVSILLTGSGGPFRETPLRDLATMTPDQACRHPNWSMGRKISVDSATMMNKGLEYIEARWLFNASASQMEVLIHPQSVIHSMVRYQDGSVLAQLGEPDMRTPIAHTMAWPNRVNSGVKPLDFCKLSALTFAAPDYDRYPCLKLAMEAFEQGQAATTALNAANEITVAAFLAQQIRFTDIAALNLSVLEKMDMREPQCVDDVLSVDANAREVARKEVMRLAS
Kind of assay: Inhibition of Escherichia coli M15 recombinant IspC using 1-deoxy-D-xylulose 5-phosphate as substrate by photometric analysis. A digest of the protocol:
as §1

Assay [3] has as its target T2, 1-deoxy-D-xylulose 5-phosphate reductoisomerase (Mycobacterium tuberculosis, UniProt P9WNS1).
T2 sequence (P9WNS1 whole entry): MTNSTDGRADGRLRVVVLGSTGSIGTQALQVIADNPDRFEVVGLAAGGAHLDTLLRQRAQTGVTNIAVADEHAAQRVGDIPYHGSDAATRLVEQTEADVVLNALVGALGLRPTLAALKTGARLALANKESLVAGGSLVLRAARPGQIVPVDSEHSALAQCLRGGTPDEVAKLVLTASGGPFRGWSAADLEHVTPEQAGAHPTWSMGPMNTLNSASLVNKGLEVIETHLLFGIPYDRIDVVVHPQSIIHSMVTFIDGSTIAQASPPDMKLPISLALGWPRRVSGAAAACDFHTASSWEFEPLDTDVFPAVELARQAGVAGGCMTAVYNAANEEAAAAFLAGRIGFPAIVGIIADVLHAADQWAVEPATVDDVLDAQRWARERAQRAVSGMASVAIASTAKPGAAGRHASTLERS
Kind of assay: Inhibition of Mycobacterium tuberculosis IspC using 1-deoxy-D-xylulose 5-phosphate as substrate by photometric analysis.

In assay [4] the test system is Plasmodium falciparum. Kind of assay: Antimicrobial activity against chloroquine-sensitive Plasmodium falciparum 3D7 assessed as growth inhibition after 3 days by HRP2-based ELISA. Format: functional, organism-based. The note with it: 3D7, 72 h. The essentials:
(§2)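 Parasite growth followed by ELISA for P. falciparum histidine-rich protein 2; values are the mean of two duplicate determinations.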

Assay [5] deals with Plasmodium falciparum. Put plainly: Antimicrobial activity against multidrug-resistant Plasmodium falciparum FCR3 assessed as growth inhibition after 3 days by HRP2-based ELISA. The format is functional, organism-based. The note with it: FCR3, 72 h. A digest of the protocol: as §2
Assay [6] concerns Plasmodium falciparum. Kind of assay: Antimicrobial activity against chloroquine-resistant Plasmodium falciparum Dd2 assessed as growth inhibition after 3 days by HRP2-based ELISA. Format: functional. To be noted: Dd2, 72 h. A digest of the protocol: as §2

On to `O=P(O)(O)CCC(c1cccc2ccccc12)P(=O)(O)O` (stereo unspecified), for which the half-maximal inhibitory concentration (IC50) is over 300 µM in assay [1], over 500 µM in assay [2], over 500 µM in assay [3] and over 50 µM in assay [4].
In the case of `COc1ccc(C(OCC(=O)N(C)O)P(=O)(O)O)cc1` (stereo unspecified), the IC50 in assay [1] amounted to 0.05 µM; in assay [5], 0.41 µM; in assay [2], 0.45 µM; in assay [3] it was 2.8 µM; in assay [6], 1.1 µM; in assay [4], 0.31 µM.
Consider `O=C(CCC(c1ccccc1)P(=O)(O)O)Nc1ccccc1O` (stereo unspecified), for which the IC50 in assay [1] was over 300 µM; in assay [2], over 500 µM; in assay [3] it was over 500 µM; in assay [4], over 50 µM.
`COc1ccc(C(CCC(=O)NO)P(=O)(O)O)cc1` (stereo unspecified): the IC50 in assay [1] was 0.08 µM; in assay [2], 0.14 µM; in assay [3] it was 15 µM; in assay [6], 3.6 µM; in assay [4], 1.7 µM.
In the case of `COc1ccc(C(CCC(=O)N(C)O)P(=O)(O)O)cc1` (stereo unspecified), the half-maximal inhibitory concentration (IC50) in assay [1] is 0.02 µM; in assay [5] it was 0.57 µM; in assay [2], 0.07 µM; in assay [3], 2 µM; in assay [6] it was 0.3 µM; in assay [4], 0.1 µM.
Regarding `O=C(CCC(NC(=O)c1ccccc1)P(=O)(O)O)NO` (stereo unspecified), the IC50 in assay [1] was over 1000 µM; in assay [2], 741 µM; in assay [3], over 1000 µM; in assay [4], over 50 µM.
Regarding `CN(O)C(=O)CCCC(c1ccccc1)P(=O)(O)O` (stereo unspecified), the IC50 is 2.1 µM in assay [1], 4.3 µM in assay [2], 429 µM in assay [3] and over 50 µM in assay [4].
For `COc1ccc(C(OCC(=O)NO)P(=O)(O)O)cc1` (stereo unspecified), in that order: 2.2 µM, 17 µM, 352 µM and over 50 µM.
In the case of `Cc1ccc(C(CCC(=O)N(C)O)P(=O)(O)O)cc1` (stereo unspecified), the IC50 came out at 0.01 µM in assay [1]; 0.38 µM in assay [5]; 0.29 µM in assay [2]; 0.25 µM in assay [6]; 0.21 µM in assay [4].
Consider `COc1ccc(C(CCC(=O)NO)P(=O)(O)O)cc1OC` (stereo unspecified), for which the IC50 in assay [1] worked out at 0.13 µM; in assay [2], 1.5 µM; in assay [3], 163 µM; in assay [6] it was 8.1 µM; in assay [4], 6.8 µM.
With `Cc1ccc(C(CCC(=O)NO)P(=O)(O)O)cc1` (stereo unspecified), the IC50 in assay [1] came out at 0.19 µM; in assay [2], 0.7 µM; in assay [3], 11 µM; in assay [6], 2.8 µM; in assay [4], 2.6 µM.
Take `COc1ccc(C(CCC(=O)N(C)O)P(=O)(O)O)cc1OC` (stereo unspecified): the IC50 was 0.06 µM in assay [1]; 0.32 µM in assay [2]; 29 µM in assay [3]; 1.2 µM in assay [6]; 0.29 µM in assay [4].
Take `CN(O)C(=O)CCC(NC(=O)c1ccccc1)P(=O)(O)O` (stereo unspecified): the half-maximal inhibitory concentration (IC50) is 9.1 µM in assay [1], 11 µM in assay [2], 238 µM in assay [3] and over 50 µM in assay [4].
